# Columns and labels:
# [1] = system: IGROV-1; test: Growth inhibition of human IGROV1 cells after 48 hrs by sulforhodamine B assay; assay type: functional; settings: IGROV-1, 48 h
# In short: (§1)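 NCI screen panel. Five 10-fold concentrations from 10^-4 to 10^-8 M. Exposure for the last 48 h of a 72 h incubation. Growth estimated by sulforhodamine B protein assay. GI50 is the concentration giving 50% growth inhibition. Where that level was not reached or was exceeded, the value is given as above or below the highest or lowest concentration tested.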
# [2] = system: NCI-H226; test: Growth inhibition of human NCI-H226 cells after 48 hrs by sulforhodamine B assay; assay type: functional; settings: NCI-H226, 48 h; in short: as §1
# [3] = system: NCI-H322M; test: Growth inhibition of human NCI-H322M cells after 48 hrs by sulforhodamine B assay; assay type: functional; in short: as §1
# [4] = system: UACC-62; test: Growth inhibition of human UACC62 cells after 48 hrs by sulforhodamine B assay; assay type: functional; settings: UACC-62, 48 h
# In short: (§2)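 NCI in vitro panel screen. Compounds tested at five 10-fold dilutions, 10^-4 to 10^-8 M. Cells in 96-well plates were exposed for the last 48 h of a 72 h incubation. Viability/growth was read by sulforhodamine B protein assay. GI50 is the concentration giving 50% growth inhibition. Values beyond the tested range are reported as greater or less than the maximum or minimum concentration.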
# [5] = system: HOP-62; test: Growth inhibition of human HOP62 cells after 48 hrs by sulforhodamine B assay; assay type: functional; settings: HOP-62, 48 h; in short: as §1
# [6] = system: 786-0; test: Growth inhibition of human 786-0 cells after 48 hrs by sulforhodamine B assay; assay type: functional; settings: 786-0, 48 h; in short: as §1
# [7] = system: SK-MEL-28; test: Growth inhibition of human SK-MEL-28 cells after 48 hrs by sulforhodamine B assay; assay type: functional; settings: SK-MEL-28, 48 h; in short: as §1
# [8] = system: OVCAR-5; test: Growth inhibition of human OVCAR5 cells after 48 hrs by sulforhodamine B assay; assay type: functional; settings: OVCAR-5, 48 h; in short: as §1
# [9] = system: HCT-116; test: Growth inhibition of human HCT116 cells after 48 hrs by sulforhodamine B assay; assay type: functional; settings: HCT-116, 48 h; in short: as §1
# [10] = system: CCRF-CEM; test: Growth inhibition of human CCRF-CEM cells after 48 hrs by sulforhodamine B assay; assay type: functional; in short: as §1
# [11] = system: MCF7; test: Growth inhibition of human MCF7 cells after 48 hrs by sulforhodamine B assay; assay type: functional; settings: MCF7, 48 h; in short: as §1
# [12] = system: BT-549; test: Growth inhibition of human BT549 cells after 48 hrs by sulforhodamine B assay; assay type: functional; settings: BT-549, 48 h; in short: as §1
# [13] = system: SN12C; test: Growth inhibition of human SN12C cells after 48 hrs by sulforhodamine B assay; assay type: functional; in short: as §2
# [14] = system: U-251; test: Growth inhibition of human U251 cells after 48 hrs by sulforhodamine B assay; assay type: functional; settings: U-251, 48 h; in short: as §2
# [15] = system: SF-268; test: Growth inhibition of human SF268 cells after 48 hrs by sulforhodamine B assay; assay type: functional; settings: SF-268, 48 h; in short: as §1
# [16] = system: UO-31; test: Growth inhibition of human UO31 cells after 48 hrs by sulforhodamine B assay; assay type: functional; settings: UO-31, 48 h; in short: as §2
# [17] = system: RXF 393; test: Growth inhibition of human RXF393 cells after 48 hrs by sulforhodamine B assay; assay type: functional; settings: RXF 393, 48 h; in short: as §1
# [18] = system: MDA-MB-435; test: Growth inhibition of human MDA-MB-435 cells after 48 hrs by sulforhodamine B assay; assay type: functional; settings: MDA-MB-435, 48 h; in short: as §1
# [19] = Growth inhibition of human Hs 578T cells after 48 hrs by sulforhodamine B assay; assay type: functional; in short: as §1
# [20] = system: HT-29; test: Growth inhibition of human HT-29 cells after 48 hrs by sulforhodamine B assay; assay type: functional; settings: HT-29, 48 h; in short: as §1
# [21] = system: MOLT-4; test: Growth inhibition of human MOLT4 cells after 48 hrs by sulforhodamine B assay; assay type: functional; settings: MOLT-4, 48 h; in short: as §1
# [22] = system: LOX IMVI; test: Growth inhibition of human LOXIMVI cells after 48 hrs by sulforhodamine B assay; assay type: functional; in short: as §1
# [23] = system: PC-3; test: Growth inhibition of human PC3 cells after 48 hrs by sulforhodamine B assay; assay type: functional; settings: PC-3, 48 h; in short: as §1
# [24] = system: SNB-75; test: Growth inhibition of human SNB75 cells after 48 hrs by sulforhodamine B assay; assay type: functional; settings: SNB-75, 48 h; in short: as §2
# [25] = system: COLO 205; test: Growth inhibition of human COLO205 cells after 48 hrs by sulforhodamine B assay; assay type: functional; settings: COLO 205, 48 h; in short: as §1
# [26] = system: HOP-92; test: Growth inhibition of human HOP92 cells after 48 hrs by sulforhodamine B assay; assay type: functional; settings: HOP-92, 48 h; in short: as §1
# [27] = system: MDA-N; test: Growth inhibition of human MDA-N cells after 48 hrs by sulforhodamine B assay; assay type: functional
# In short: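 NCI screen panel. Five 10-fold concentrations from 10^-4 to 10^-8 M. Exposure for the last 48 h of a 72 h incubation. Growth estimated by sulforhodamine B protein assay. Where that level was not reached or was exceeded, the value is given as above or below the highest or lowest concentration tested.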
# [28] = system: HCC 2998; test: Growth inhibition of human HCC2998 cells after 48 hrs by sulforhodamine B assay; assay type: functional; settings: HCC 2998, 48 h; in short: as §1
# [29] = system: DU-145; test: Growth inhibition of human DU145 cells after 48 hrs by sulforhodamine B assay; assay type: functional; settings: DU-145, 48 h; in short: as §1
# [30] = system: ACHN; test: Growth inhibition of human ACHN cells after 48 hrs by sulforhodamine B assay; assay type: functional; in short: as §1
# [31] = system: SNB-19; test: Growth inhibition of human SNB19 cells after 48 hrs by sulforhodamine B assay; assay type: functional; settings: SNB-19, 48 h; in short: as §2
# [32] = system: OVCAR-4; test: Growth inhibition of human OVCAR4 cells after 48 hrs by sulforhodamine B assay; assay type: functional; settings: OVCAR-4, 48 h; in short: as §1
# [33] = system: A498; test: Growth inhibition of human A498 cells after 48 hrs by sulforhodamine B assay; assay type: functional; settings: A498, 48 h; in short: as §1
# [34] = system: MDA-MB-231; test: Growth inhibition of human MDA-MB-231 cells after 48 hrs by sulforhodamine B assay; assay type: functional; settings: MDA-MB-231, 48 h; in short: as §1
# [35] = system: SK-OV-3; test: Growth inhibition of human SKOV3 cells after 48 hrs by sulforhodamine B assay; assay type: functional; settings: SK-OV-3, 48 h; in short: as §1
# [36] = system: MT4; test: Antiproliferative activity against human MT4 cells assessed as reduction of growth by MTT assay; assay type: functional, cell-based
# In short: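 MT-4 lymphoblastoid T cells (ATCC) in RPMI 1640 with 10% FCS, penicillin/streptomycin, checked for mycoplasma. 1 × 10⁴ mock-infected cells per well with serial dilutions from a 100 mM DMSO stock. Incubated 4 days at 37 °C, viable cells counted by MTT. IC50 versus untreated controls by linear regression. Mean of three separate experiments.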
# [37] = system: SF-295; test: Growth inhibition of human SF295 cells after 48 hrs by sulforhodamine B assay; assay type: functional; settings: SF-295, 48 h; in short: as §1
# [38] = system: HCT-15; test: Growth inhibition of human HCT15 cells after 48 hrs by sulforhodamine B assay; assay type: functional; settings: HCT-15, 48 h; in short: as §1
# [39] = system: UACC-257; test: Growth inhibition of human UACC257 cells after 48 hrs by sulforhodamine B assay; assay type: functional; settings: UACC-257, 48 h; in short: as §2
# [40] = system: Malme-3M; test: Growth inhibition of human MALME-3M cells after 48 hrs by sulforhodamine B assay; assay type: functional; in short: as §1
# [41] = system: A549; test: Growth inhibition of human A549 cells after 48 hrs by sulforhodamine B assay; assay type: functional; settings: A549, 48 h; in short: as §1
structure (smiles),measurement,setting,value
COc1cc(C(=O)N2CCN(C=O)C2=S)cc(OC)c1OC,GI50,[1],21.9 µM
same,GI50,[2],35.9 µM
same,GI50,[3],24.8 µM
same,GI50,[4],15.8 µM
same,GI50,[5],20 µM
same,GI50,[6],12.7 µM
same,GI50,[7],29.5 µM
same,GI50,[8],48.5 µM
same,GI50,[9],35.6 µM
same,GI50,[10],18.3 µM
same,GI50,[11],5.5 µM
same,GI50,[12],25 µM
same,GI50,[13],20.2 µM
same,GI50,[14],16.4 µM
same,GI50,[15],21.4 µM
same,GI50,[16],0.07 µM
same,GI50,[17],16.1 µM
same,GI50,[18],15.5 µM
same,GI50,[19],27.6 µM
same,GI50,[20],26.7 µM
same,GI50,[21],29.4 µM
same,GI50,[22],16.4 µM
same,GI50,[23],22.2 µM
same,GI50,[24],10.9 µM
same,GI50,[25],20.2 µM
same,GI50,[26],9.3 µM
same,GI50,[27],17.9 µM
same,GI50,[28],19.8 µM
same,GI50,[29],19.6 µM
same,GI50,[30],20.1 µM
same,GI50,[31],28.5 µM
same,GI50,[32],24.1 µM
same,GI50,[33],20.5 µM
same,GI50,[34],21.5 µM
same,GI50,[35],21.9 µM
same,IC50,[36],13 µM
same,GI50,[37],29.3 µM
same,GI50,[38],25.6 µM
same,GI50,[39],19.9 µM
same,GI50,[40],24.3 µM
same,GI50,[41],33.2 µM
O=C(c1ccc(Cl)c(Cl)c1)N1CCN(C(=O)c2ccc(Cl)c(Cl)c2)C1=S,GI50,[1],19.7 µM
same,GI50,[2],19 µM
same,GI50,[3],19.8 µM
same,GI50,[4],18.1 µM
same,GI50,[5],17.6 µM
same,GI50,[6],7.2 µM
same,GI50,[7],30.6 µM
same,GI50,[8],24.3 µM
same,GI50,[9],18.1 µM
same,GI50,[10],4.5 µM
same,GI50,[11],5.6 µM
same,GI50,[12],23.6 µM
same,GI50,[13],18.3 µM
same,GI50,[14],16.4 µM
same,GI50,[15],16.8 µM
same,GI50,[17],17.8 µM
same,GI50,[18],15.4 µM
same,GI50,[19],29.1 µM
same,GI50,[20],24.2 µM
same,GI50,[21],15.7 µM
same,GI50,[22],7.6 µM
same,GI50,[23],16.7 µM
same,GI50,[24],18.9 µM
same,GI50,[25],17.7 µM
same,GI50,[26],20 µM
same,GI50,[27],18.3 µM
same,GI50,[28],19.9 µM
same,GI50,[29],14.7 µM
same,GI50,[30],19.2 µM
same,GI50,[31],21.4 µM
same,GI50,[32],16.8 µM
same,GI50,[33],20.2 µM
same,GI50,[34],18.8 µM
same,GI50,[35],18.2 µM
same,IC50,[36],4.6 µM
same,GI50,[37],18.5 µM
same,GI50,[38],19.6 µM
same,GI50,[39],17.3 µM
same,GI50,[40],14.9 µM
same,GI50,[41],27.8 µM

# Reference: ChEMBL document CHEMBL1138555, “N-acylated and N,N'-diacylated imidazolidine-2-thione derivatives and N,N'-diacylated tetrahydropyrimidine-2(1H)-thione analogues: synthesis and antiproliferative activity” (Eur J Med Chem, 2009)
